The values below come from ChEMBL document CHEMBL1124104, “(Acyloxy)benzophenones and (acyloxy)-4-pyrones. A new class of inhibitors of human neutrophil elastase” (J Med Chem, 1988).

The target in experiment [1] is T1, Neutrophil elastase (Homo sapiens, UniProt P08246).
T1 sequence (P08246 whole entry): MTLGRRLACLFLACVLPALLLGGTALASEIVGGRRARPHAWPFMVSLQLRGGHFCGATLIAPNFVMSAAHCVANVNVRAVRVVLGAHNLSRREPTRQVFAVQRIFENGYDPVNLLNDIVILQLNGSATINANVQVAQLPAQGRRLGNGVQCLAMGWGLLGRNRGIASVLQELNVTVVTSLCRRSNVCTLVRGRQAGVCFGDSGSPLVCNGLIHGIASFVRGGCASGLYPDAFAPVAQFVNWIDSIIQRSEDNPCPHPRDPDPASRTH
Nature of the experiment: Binding affinity towards human leukocyte elastase at 10e-8 M. The gist of the method:
(§1)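 HLE activity followed as rise in absorbance at 410 nm from nitroanilide release; substrate (methoxysuccinyl)Ala-Ala-Pro-Val nitroanilide at 10⁻⁴ M. Run in 0.2 M Tris, pH 8.0, 30 °C. Inhibitors and substrate dissolved in DMSO, which made up 10% of the final medium. Enzyme titrated to give 0.12 OD unit/min per 10 mm path.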

Experiment [2] can be described thus: Inhibitory activity against Hog pancreatic elastase; IA = Inactive at 10e-6. Also noted: species or system Sus scrofa.
Experiment [3] addresses T2, Neutrophil elastase (Homo sapiens) (UniProt P08246).
T2 sequence (whole entry): T1 sequence (P08246 whole entry)
To be noted: 2 uM.

For experiment [4], the target named is T2, Neutrophil elastase (Homo sapiens). To be noted: 2 uM. The source holds these as a separate data set.
Experiment [5] shares this target. To be noted: 2 uM. This is another data set of the same source.
For experiment [6] the target is unchanged. To be noted: 1 uM.
The target is the same in experiment [7]. To be noted: 1 uM. This is another data set of the same source.
Experiment [8] concerns the target T1, Neutrophil elastase. As to the kind of experiment: Inhibitory activity against human leukocyte elastase at 10e-7 M.
Experiment [9] is described as follows: Inhibitory activity against pancreatic elastase; IA = Inactive at 10e-6.
In experiment [10] the target is T2, Neutrophil elastase (Homo sapiens). To be noted: 1 uM. This is another data set of the same source.
The target is the same in experiment [11]. To be noted: 3 uM.
Experiment [12] has the same target. To be noted: 3 uM. This is another data set of the same source.
Experiment [13] shares this target. To be noted: 3 uM. The source holds these as a separate data set.
Experiment [14] can be described thus: Inhibitory activity against pancreatic elastase; IA = Inactive at 1e-5M.
Experiment [15] can be described thus: Inhibitory activity against Hog pancreatic elastase; IA = Inactive at 1e-5M. Also noted: species or system Sus scrofa.
Experiment [16] deals with T2, Neutrophil elastase (Homo sapiens). Nature of the experiment: Inhibitory activity against [14C]elastin hydrolysis at 4 uM concentration and 2 hr. In outline:
(§2)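 Elastase digestion of [¹⁴C]elastin, quantitated by radiolabel release (method of Bielefeld et al.). Substrate, inhibitor and elastase were all present for the whole run, and % inhibition was read at 1, 2 and 3 h.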

Experiment [17] deals with T1, Neutrophil elastase. As to the kind of experiment: Inhibitory activity against human leukocyte elastase at 10e-8 M.
Experiment [18] in a line: Inhibitory activity against Hog pancreatic elastase; A = Inactive at 10e-5 M. The arrangement: species or system Sus scrofa.
For experiment [19], the target named is T2, Neutrophil elastase (Homo sapiens). As to the kind of experiment: Inhibitory activity against [14C]elastin hydrolysis at 2 uM concentration and 1h. The gist of the method: as §2
Experiment [20] shares this target. Nature of the experiment: Inhibitory activity against [14C]-Elastin hydrolysis at 2 uM concentration and 3h. The gist of the method: as §2
The target in experiment [21] is T1, Neutrophil elastase. Nature of the experiment: Binding affinity towards human leukocyte elastase at 10e-7 M.
Experiment [22] addresses T2, Neutrophil elastase (Homo sapiens). As to the kind of experiment: Inhibitory activity against [14C]elastin hydrolysis at 1 uM concentration and 1h. In outline: as §2
For experiment [23] the target is unchanged. Nature of the experiment: Inhibitory activity against [14C]elastin hydrolysis at 4 uM concentration and 1h. In outline:
as §2

The target is the same in experiment [24]. As to the kind of experiment: Inhibitory activity against [14C]elastin hydrolysis at 4 uM concentration and 3h. The gist of the method:
as §2

For experiment [25] the target is unchanged. As to the kind of experiment: Inhibitory activity against [14C]-Elastin hydrolysis at 2 uM concentration and 2 hr. In outline: as §2
Experiment [26] has the same target. Nature of the experiment: Inhibitory activity against [14C]elastin hydrolysis at 1 uM concentration and 3h. The gist of the method:
as §2

The target is the same in experiment [27]. As to the kind of experiment: Inhibitory activity against [14C]elastin hydrolysis at 1 uM concentration and 2 hr. In outline:
as §2

A short description of experiment [28]: Inhibitory activity against pancreatic elastase; A = Inactive at 10e-5 M.
The target in experiment [29] is T1, Neutrophil elastase. As to the kind of experiment: Inhibitory activity against human leukocyte elastase;IA = Inactive at 10e-4 M. In outline:
as §1

Experiment [30] deals with T2, Neutrophil elastase (Homo sapiens). As to the kind of experiment: Inhibitory activity against [14C]-Elastin hydrolysis at 0.5 uM concentration and 2 hr. The gist of the method: as §2
Experiment [31] in a line: Inhibitory activity against Hog pancreatic elastase IA = Inactive at 10e-5 M. The arrangement: species or system Sus scrofa.
Experiment [32] concerns the target T2, Neutrophil elastase (Homo sapiens). As to the kind of experiment: Inhibitory activity against [14C]elastin hydrolysis at 0.5 uM concentration and 3h. The gist of the method:
as §2

Experiment [33] has the same target. Nature of the experiment: Inhibitory activity against [14C]elastin hydrolysis at 0.5 uM concentration and 1h. The gist of the method: as §2
A short description of experiment [34]: Inhibitory activity against pancreatic elastase; IA = Inactive at 10e-5 M.

Consider `CC(C)(C)C(=O)Oc1ccc(C(=O)c2ccc(OC(=O)C(C)(C)C)cc2)cc1`, for which the Ki in [1] turned out to be 71 nM. Besides, the IC50 result was “Not Active” in experiment [2], 120 nM in experiment [8] and “Not Active” in experiment [9]. The inhibition amounted to 62% in [3]; 46% in experiment [4]; 42% in experiment [5]; 28% in experiment [6]; 15% in [7]; 34% in [10]. Besides, the inhibition in experiment [11] was 67%; in [12], 77%; in experiment [13], 77%.

In the case of `CC(C)(C)C(=O)Oc1ccc(C(=O)c2ccccc2)cc1`, the 50% inhibitory concentration (IC50) entry in experiment [14] and in [15] was “Not Active” each time.

`CC(C)(C)C(=O)Oc1ccc(C(=O)OCc2cc(=O)c(OC(=O)C(C)(C)C)co2)c(OC(=O)C(C)(C)C)c1`: the inhibition in experiment [16] was 80%; in experiment [19], 36%; in experiment [20], 1%; in experiment [22] it was 25%; in experiment [23], 93%; in experiment [24], 54%. Moreover, the figures for the inhibition in [25], in experiment [26] and in [27] were 16%, -1% and 5%, respectively. Moreover, the half-maximal inhibitory concentration (IC50) is 27 nM in experiment [17], “Not Active” in experiment [18] and “Not Active” in experiment [28]. Also, in experiment [21], the Ki is 70 nM.

`CC(C)(C)C(=O)Oc1coc(CO)cc1=O`: the IC50 result in [29] is reported as “Not Active”.

As for `CC(C)(C)C(=O)Oc1ccc(C(=O)c2ccc(OC(=O)C(C)(C)C)cc2OC(=O)C(C)(C)C)c(OC(=O)C(C)(C)C)c1`, the results for the IC50 in experiment [17], in [31] and in experiment [34] were 27 nM, “Not Active” and “Not Active”, respectively. Moreover, the inhibition in experiment [30] is 38%; in experiment [19], 81%; in experiment [20], 82%; in experiment [22], 62%; in experiment [32], 21%; in experiment [33], 38%. Also, the inhibition amounted to 85% in experiment [25], 59% in [26] and 72% in experiment [27]. Affinity in experiment [1] was put at a Ki of 68 nM.
